What all share (format): ADME, organism-based
A short description of data set [1]: Oral bioavailability in C57BL/6 mouse at 6 umol/kg dosed in HS15/propylenglycol/citrate buffer, pH 4.75, 50 mM (10/5/85, v/v/v) by LC/MS/MS analysis. The following applies: in vivo. A digest of the protocol: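 Oral gavage (10 mL/kg) to male C57BL/6 mice with iv reference segment (2 μmol/kg, NMP/blank plasma 10:90). Noncompartmental analysis of LC-MS/MS blood profiles, 1/Y weighting; %F = dose-normalized oral AUC / dose-normalized iv AUC × 100, assuming linear pharmacokinetics between doses.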

The nature of data set [2]: Drug uptake in C57BL/6 mouse blood at 60 umol/kg, po dosed in HS15/propylenglycol/citrate buffer, pH 4.75, 50 mM (10/5/85, v/v/v) measured 4 hrs post dosing by LC/MS/MS analysis. To be noted: read-out: Drug uptake. The method, boiled down: (§1)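 Male C57BL/6 mice dosed by oral gavage, 10 mL/kg. Blood sampled 0.25, 0.5, 1, 2, 4, 6 h; brain at 1 and/or 4 h; n = 3 per time. Blood acetonitrile-precipitated, brain water-homogenized then precipitated; LC-MS/MS with weighted linear calibration.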

The test system of data set [3] is Brain. The data set can be described thus: Drug uptake in C57BL/6 mouse brain at 60 umol/kg, po dosed in carboxymethyl cellulose 0.5% w/v in water/Tween 80 (99.5/0.5, v/v) measured 1 hr post dosing by LC/MS/MS analysis. To be noted: in vivo. A digest of the protocol:
as §1

Data set [4] can be described thus: Drug uptake in C57BL/6 mouse blood at 60 umol/kg, po dosed in carboxymethyl cellulose 0.5% w/v in water/Tween 80 (99.5/0.5, v/v) measured 4 hrs post dosing by LC/MS/MS analysis. The following applies: read-out: Drug uptake. A digest of the protocol: as §1
Data set [5] can be described thus: Ratio of drug uptake in brain to blood in C57BL/6 mouse at 60 umol/kg, po dosed in carboxymethyl cellulose 0.5% w/v in water/Tween 80 (99.5/0.5, v/v) measured 1 hr post dosing by LC/MS/MS analysis. A digest of the protocol:
as §1

The nature of data set [6]: Ratio of drug uptake in brain to blood in C57BL/6 mouse at 2 umol/kg, iv dosed in N-methyl pyrrolidone/blank plasma (10:90 v/v) measured 4 hrs post dosing by LC/MS/MS analysis. A digest of the protocol:
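Male C57BL/6 mice, saphenous vein injection under light anesthesia, 5 mL/kg. Blood at 5, 30 min and 1, 2, 4, 6, 8 h; brain at 5 min, 1, 4, 8 h; n = 3/time. LC-MS/MS after acetonitrile precipitation (brain water-homogenized). Noncompartmental analysis, 1/Y weighting, terminal slope from ≥3 points.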

Data set [7] is described as follows: AUC (0 to infinity) in C57BL/6 mouse at 60 umol/kg, po dosed in carboxymethyl cellulose 0.5% w/v in water/Tween 80 (99.5/0.5, v/v) by LC/MS/MS analysis. Also on record: dose 60 umol/kg, route oral, time infinity. To be noted: in vivo. A digest of the protocol: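 Male C57BL/6 mice were dosed by oral gavage at 10 mL/kg. Blood was sampled at 0.25, 0.5, 1, 2, 4 and 6 h postdose, extracted by acetonitrile precipitation and quantified by LC-MS/MS (typical LLOQ 0.4 ng/mL). AUCinf was obtained by noncompartmental analysis of concentration–time profiles, weighting 1/Y, with at least three terminal log-linear points.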

For orientation: bioavailability means dose-corrected exposure relative to a reference, in per cent. The molecule `CC(C)(C)c1cccc(CN[C@H]2CS(=O)(=O)C[C@@H](Cc3cc(F)c(N)c(OC(C(F)(F)F)C(F)(F)F)c3)[C@@H]2O)c1` displayed a bioavailability in data set [1] of 32%. Besides, the concentration at 4 h in data set [2] turned out to be 190 nM.
As usually defined, the Kp is tissue or fluid exposure divided by exposure in the circulation. Usually AUC(0-inf) stands for the area under the concentration-time curve extrapolated to infinity. `CC(C)(C)c1cccc(CN[C@H]2CS(=O)(=O)C[C@@H](Cc3cc(F)c(N)c(OCC(F)(F)F)c3)[C@@H]2O)c1`: the Drug uptake in data set [3] is given as 1.19 nmol/g. The concentration at 4 h in data set [4] was found to be 1860 nM. The Kp at 1 h in data set [5] was found to be 0.3. For the same molecule, the Kp at 4 h in data set [6] was 1. Further, the AUC(0-inf) in data set [7] was determined as 14.8 µM·h.

The values above are taken from ChEMBL document CHEMBL2046351, “Discovery of cyclic sulfone hydroxyethylamines as potent and selective β-site APP-cleaving enzyme 1 (BACE1) inhibitors: structure-based design and in vivo reduction of amyloid β-peptides” (J Med Chem, 2012).
